Data: ChEMBL document CHEMBL1134792, “Antimitotic antitumor agents: synthesis, structure-activity relationships, and biological characterization of N-aryl-N'-(2-chloroethyl)ureas as new selective alkylating agents” (J Med Chem, 2001)
Active and inactive are the calls of the source. The calls are words filed in the database; no cut-off is given here.

Key:
[1] = tested on: LoVo; experiment: Dose required to inhibit cell growth was determined against LoVo cell line of human adenocarcinoma; NA= Not active represents IC50 >400 uM; assay type: functional, cell-based
How it was run: (§1)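 Alamar Blue growth-inhibition assay. Cells ((1–5) × 10³ per well) were preincubated for 24 h, then exposed to increasing drug concentrations for 72 h at 37 °C. Alamar Blue (20%) was added and fluorescence read at ex 485 / em 590 nm. IC50 is the dose inhibiting growth by 50%. Means of ≥3 independent determinations.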

[2] = tested on: MDA-MB-231; experiment: Dose required to inhibit cell growth was determined against MDA-MB-231 cell line of human non-hormone dependent breast carcinoma; NA= Not active represents IC50 >400 uM; assay type: functional, cell-based; how it was run: as §1
[3] = tested on: P388; experiment: Dose required to inhibit cell growth was determined against P388D1 cell line of murine lymphocytotic leukemia; NA= Not active represents IC50 >400 uM; assay type: functional, cell-based; conditions: Mus musculus; how it was run: as §1
[4] = Glutathione activity was measured after incubation with a conc. of 500 uM
How it was run: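 Cell-free thiol assay. GSH 500 µM with 1 mM EDTA and 500 µM drug (from 2% ethanol solution) in 0.1 M phosphate buffer pH 7.4, 60 min at room temperature. DTNB (0.133 mM) was then added and A412 read. Reported as % of no-drug control, in triplicate.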

[5] = Alkylating activity by using 4-(4-nitrobenzyl)-pyridine(NBP) colorimetric assay
How it was run: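 NBP colorimetric assay. Drug at 400 nmol/mL in ethanol was mixed with 10% NBP in ethanol and 50 mM sodium acetate pH 4.3, then heated at 80 °C for 60, 90, 120 or 150 min. Samples were chilled and basified with KOH/ethanol, and A570 was read against a drug-free blank. The alkylation rate (A570/min) is the slope of a linear regression of absorbance vs time. Mean ± SD of ≥3 independent experiments.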

[6] = tested on: LoVo; experiment: Dose to inhibit cell growth determined against LoVo cell line of human adenocarcinoma; assay type: functional, cell-based
How it was run: (§2)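 Alamar Blue growth assay. (1–5) × 10^3 cells per well preincubated 24 h, then exposed to increasing drug concentrations for 72 h at 37 °C. Medium replaced with PBS containing 20% Alamar Blue, fluorescence read at 485/590 nm. IC50 is the dose inhibiting growth by 50%.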

[7] = tested on: L1210; experiment: Dose required to inhibit cell growth was determined against L1210 cell line of murine lymphocytotic leukemia; assay type: functional, cell-based; conditions: Mus musculus; how it was run: as §2
[8] = molecular target: T1, Glutathione reductase, mitochondrial (Homo sapiens) (UniProt P00390); experiment: Glutathione reductase activity was measured after incubation with a conc. of 500 uM; assay type: functional
T1 sequence (whole entry): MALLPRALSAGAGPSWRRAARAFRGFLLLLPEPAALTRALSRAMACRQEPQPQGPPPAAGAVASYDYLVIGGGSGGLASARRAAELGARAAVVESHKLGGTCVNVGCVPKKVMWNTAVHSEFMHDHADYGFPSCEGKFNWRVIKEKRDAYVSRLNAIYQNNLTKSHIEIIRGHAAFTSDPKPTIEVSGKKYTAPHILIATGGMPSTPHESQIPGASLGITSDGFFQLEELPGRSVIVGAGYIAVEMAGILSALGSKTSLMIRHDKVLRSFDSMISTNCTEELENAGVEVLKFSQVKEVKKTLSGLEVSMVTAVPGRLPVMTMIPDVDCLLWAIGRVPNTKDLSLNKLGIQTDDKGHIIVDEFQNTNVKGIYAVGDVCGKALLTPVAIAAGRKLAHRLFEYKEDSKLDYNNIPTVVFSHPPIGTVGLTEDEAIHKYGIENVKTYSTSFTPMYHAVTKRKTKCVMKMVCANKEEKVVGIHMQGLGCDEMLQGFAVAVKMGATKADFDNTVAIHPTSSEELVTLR
How it was run: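 Purified glutathione reductase (0.016 U/mL) with 100 µM NADPH, 1 mM EDTA, 1 mg/mL BSA and 500 µM drug (from 2% ethanol solution) in 0.1 M phosphate pH 7.4, preincubated 60 min at 30 °C. GSSG was then added for 60 min at 30 °C. Activity is the […] over 3 min, as % of no-drug control, in triplicate.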

[9] = tested on: P388; experiment: Dose required to inhibit cell growth was determined against P388D1 cell line of murine lymphocytotic leukemia; assay type: functional, cell-based; conditions: Mus musculus; how it was run: as §2
[10] = tested on: MDA-MB-231; experiment: Beta tubulin alkylation activity in MDA-MB-231 cells; assay type: functional, Homo sapiens; set-up: concentration or dose not given beside the values
How it was run: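 MDA-MB-231 cells (~5 × 10^6), exponentially growing, exposed to 30 μM compound for 24 h at 37 °C. Lysed in Laemmli buffer, run on 10% SDS-PAGE, immunoblotted with anti-β-tubulin (TUB 2.1, 1:500) and peroxidase anti-mouse secondary, ECL detection. Normal and alkylated band densities integrated to give % alkylated β-tubulin. Representative of three experiments.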

[11] = tested on: MDA-MB-231; experiment: Dose required to inhibit cell growth was determined against MDA-MB-231 cell line of human non-hormone dependent breast carcinoma; assay type: functional, cell-based; how it was run: as §2
[12] = tested on: HT-29; experiment: Dose required to inhibit cell growth was determined against HT-29 cell line of human adenocarcinoma; assay type: functional, cell-based; how it was run: as §2
[13] = tested on: CHO; experiment: Dose required to inhibit cell growth was determined against CHO cell line; assay type: functional, cell-based; conditions: Cricetulus griseus; how it was run: as §2
[14] = tested on: K562; experiment: Dose required to inhibit cell growth was determined against K562 cell line of chronic myelogenous leukemia; assay type: functional, cell-based; conditions: Homo sapiens; how it was run: as §2
[15] = tested on: HT-29; experiment: Dose required to inhibit cell growth was determined against HT-29 cell line of human adenocarcinoma; Not active represents IC50 >400 uM; assay type: functional, cell-based; how it was run: as §1
[16] = tested on: MDA-MB-231; experiment: Dose required to inhibit cell growth was determined against MDA-MB-231 cell line of human non-hormone dependent breast carcinoma; Not active represents IC50 >400 uM; assay type: functional, cell-based; how it was run: as §1
[17] = tested on: CHO; experiment: Dose required to inhibit cell growth was determined against CHO cell line; Not active represents IC50 >400 uM; assay type: functional, cell-based; conditions: Cricetulus griseus; how it was run: as §1
[18] = tested on: CHO; experiment: Dose required to inhibit cell growth was determined against CHO cell line; NA= Not active represents IC50 >400 uM; assay type: functional, cell-based; conditions: Cricetulus griseus; how it was run: as §1
[19] = tested on: MDA-MB-231; experiment: DNA damages caused in MDA-MB-231 cells after 2 hr compound exposure to 400 uM concentration; assay type: functional, Homo sapiens
How it was run: (§3)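 Growing MDA-MB-231 cells held 2 h at 37 °C in medium with or without 400 μM compound. Cells washed in cold PBS and lysed in Tris/SDS/EDTA/deferoxamine/proteinase K buffer. DNA isolated by salting out, then 3'-end labeled by T4 DNA polymerase nucleotide exchange. Incorporated radioactivity measured by dot filtration, expressed as dCps exchanged/ng DNA. Means ± SD, ≥3 determinations.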

[20] = tested on: MDA-MB-231; experiment: DNA damages caused in MDA-MB-231 cells after 2 hr exposure to a concentration of 400 uM; assay type: functional, Homo sapiens; how it was run: as §3
[21] = tested on: K562; experiment: Dose required to inhibit cell growth was determined against K562 cell line of chronic myelogenous leukemia; Not active represents IC50 >400 uM; assay type: functional, cell-based; conditions: Homo sapiens; how it was run: as §1

Compound	NA [1]	NA [2]	NA [3]	Activity [4] [%]	IC50 [6] [µM]	IC50 [7] [µM]	Activity [8] [%]	IC50 [9] [µM]	Activity [10] [%]	IC50 [11] [µM]	IC50 [12] [µM]	IC50 [13] [µM]	IC50 [14] [µM]	further results
Cc1ccccc1NC(=O)NCCCl	inactive	inactive	inactive	–	–	–	–	–	–	–	–	–	–	–
CCC(C)c1ccc(NC(=O)NCCCl)cc1 (stereo unspecified)	–	–	–	100	2.2	1.3	100	2.4	76	3.1	3.6	4	1.3	Activity [5]: 3.1 A570 min-1
CCCCCCCCCCc1ccc(NC(=O)NCCCl)cc1	inactive	inactive	inactive	–	–	–	–	–	–	–	–	–	–	–
CCNC(=O)Nc1ccc(C(C)C)cc1	–	–	–	–	–	35	–	–	–	–	–	–	142	NA [15]: inactive; NA [16]: inactive; NA [17]: inactive
CCC(C)c1ccc(NC(=O)NC)cc1 (stereo unspecified)	–	–	–	–	–	62	–	–	–	–	–	–	142	NA [15]: inactive; NA [16]: inactive; NA [17]: inactive
Cc1cc(C)nc(NC(=O)NCCCl)c1	inactive	–	inactive	–	–	144	–	–	–	50	–	–	113	NA [18]: inactive
CCCCCc1ccc(NC(=O)NCCCl)cc1	–	–	–	100	5.2	5.4	99	7.3	40	12	12	13	6.1	Activity [5]: 2.9 A570 min-1; DNA damage [19]: 1.93 10e7 exchanged dCps (ng of DNA)
O=NN(CCCl)C(=O)NCCCl [CARMUSTINE]	–	–	–	50	–	4.5	20	5.9	–	7.4	17	8.2	9	DNA damage [20]: 19.9 10e7 exchanged dCps (ng of DNA)
CCCCCCCCCCCCc1ccc(NC(=O)NCCCl)cc1	inactive	inactive	inactive	–	–	–	–	–	–	–	–	–	–	–
CNC(=O)Nc1ccc(C(C)(C)C)cc1	–	–	–	–	–	80	–	–	–	–	196	–	–	NA [16]: inactive; NA [17]: inactive; NA [21]: inactive
O=C(NCCCl)Nc1ccc2ccccc2c1	–	–	–	–	6.2	3	–	5.3	47	6.1	5.5	7.2	3	DNA damage [20]: 1.89 10e7 exchanged dCps (ng of DNA)
CC(C)(C)c1ccc(NC(=O)NCCCl)cc1	–	–	–	100	4.1	3	100	5.2	44	6.2	9.1	6.3	3.5	Activity [5]: 3.1 A570 min-1; DNA damage [19]: 2.22 10e7 exchanged dCps (ng of DNA)
Cc1cccc(C)c1NC(=O)NCCCl	inactive	inactive	inactive	–	–	–	–	–	–	–	–	–	–	–
